Data set [1] has as its target 5-hydroxytryptamine receptor 1A (Homo sapiens) (UniProt P08908). As to the kind of experiment: Displacement of [3H]-8-OH-DPAT from recombinant human 5-HT1AR expressed in CHO cell membranes at 10 uM after 90 mins by scintillation counting method relative to control.
The target in data set [2] is T1, 5-hydroxytryptamine receptor 2C (Homo sapiens) (UniProt P28335).
T1 sequence (whole entry): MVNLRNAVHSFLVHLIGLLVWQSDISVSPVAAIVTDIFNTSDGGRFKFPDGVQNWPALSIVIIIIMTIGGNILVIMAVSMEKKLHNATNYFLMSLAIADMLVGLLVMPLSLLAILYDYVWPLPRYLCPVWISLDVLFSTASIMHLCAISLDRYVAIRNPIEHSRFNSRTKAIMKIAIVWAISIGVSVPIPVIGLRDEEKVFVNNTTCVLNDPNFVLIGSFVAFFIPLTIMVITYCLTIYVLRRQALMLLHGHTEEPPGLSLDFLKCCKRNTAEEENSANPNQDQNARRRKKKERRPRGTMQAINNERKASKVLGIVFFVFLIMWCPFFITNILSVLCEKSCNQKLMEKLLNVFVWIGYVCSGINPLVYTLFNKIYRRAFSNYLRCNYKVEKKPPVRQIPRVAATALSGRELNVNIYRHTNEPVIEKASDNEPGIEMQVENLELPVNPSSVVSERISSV
As to the kind of experiment: Displacement of [3H]-mesulergine from recombinant human 5-HT2CR expressed in Flp-IN HEK cell membranes at 10 uM after 90 mins by scintillation counting method relative to control. The method, boiled down:
(§1)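 Single-concentration screen at 10 μM test compound, each target labelled with the radioligand given in the line. The read-out is mean % inhibition of specific radioligand binding (n = 4). Targets above 50% inhibition went on to full competition isotherms, and Ki came from best-fit IC50 by the Cheng–Prusoff equation.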

For data set [3], the target named is 5-hydroxytryptamine receptor 6 (Homo sapiens) (UniProt P50406). Kind of data set: Displacement of [3H]-LSD from recombinant human 5-HT6R expressed in HEK cell membranes at 10 uM after 90 mins by scintillation counting method relative to control.
Data set [4] deals with 5-hydroxytryptamine receptor 7 (Homo sapiens) (UniProt P34969). As to the kind of experiment: Displacement of [3H]-LSD from recombinant human 5-HT7R expressed in HEK cell membranes at 10 uM after 90 mins by scintillation counting method relative to control.
For data set [5], the target named is D(1A) dopamine receptor (Homo sapiens) (UniProt P21728). As to the kind of experiment: Displacement of [3H]-SCH23390 from recombinant human D1R expressed in HEKT cell membranes at 10 uM after 90 mins by scintillation counting method relative to control.
The target in data set [6] is D(2) dopamine receptor (Homo sapiens) (UniProt P14416). Kind of data set: Displacement of [3H]-N-methylspiperone from recombinant human D2R expressed in fibroblast membranes at 10 uM after 90 mins by scintillation counting method relative to control. In kind it is cell membranes.
The target in data set [7] is D(3) dopamine receptor (Homo sapiens) (UniProt P35462). As to the kind of experiment: Displacement of [3H]-N-methylspiperone from recombinant human D3R expressed in HEK cell membranes at 10 uM after 90 mins by scintillation counting method relative to control. The method, boiled down:
as §1

Data set [8] concerns the target D(1B) dopamine receptor (Homo sapiens) (UniProt P21918). As to the kind of experiment: Displacement of [3H]-SCH23390 from recombinant human D5R expressed in HEKT cell membranes at 10 uM after 90 mins by scintillation counting method relative to control.
The target in data set [9] is Sodium-dependent dopamine transporter (Homo sapiens) (UniProt Q01959). Kind of data set: Displacement of [3H]-WIN35428 from recombinant human DAT expressed in HEK cell membranes at 10 uM after 90 mins by scintillation counting method relative to control. A digest of the protocol: as §1
Data set [10] deals with Sodium-dependent serotonin transporter (Homo sapiens) (UniProt P31645). Kind of data set: Displacement of [3H]-citalopram from recombinant human SERT expressed in HEK cell membranes at 10 uM after 90 mins by scintillation counting method relative to control.
Data set [11] has as its target Alpha-2A adrenergic receptor (Homo sapiens) (UniProt P08913). As to the kind of experiment: Displacement of [3H]-rauwolscine from recombinant human alpha-2A adrenergic receptor expressed in MDCK cell membranes at 10 uM after 90 mins by scintillation counting method relative to control. A digest of the protocol:
as §1

Data set [12] can be described thus: Tmax in Sprague-Dawley rat at 10 mg/kg, po administered as single dose. Format: ADME, organism-based. To be noted: in vivo.
Data set [13] can be described thus: Volume of distribution at steady state in Sprague-Dawley rat at 5 mg/kg, iv administered as single dose. Format: ADME, organism-based. The settings on record: in vivo.
Data set [14] can be described thus: Cmax in Sprague-Dawley rat at 10 mg/kg, po administered as single dose. To be noted: in vivo. More on the design: dose 10 mg/kg, route oral. In kind it is ADME, organism-based.
The test system of data set [15] is Rattus norvegicus. Kind of data set: Suppression of spontaneous locomotor activity in Sprague-Dawley rat assessed as reduction in total ambulation at 5 mg/kg, ip administered as single dose measured for 30 mins. Format: functional, organism-based. The method, boiled down: (§2)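 Male Sprague–Dawley rats naive to activity monitors (n = 7–8/group) received saline (1 mL/kg ip) or compound (0.5, 1 or 5 mg/kg ip) immediately before testing. Ambulations and vertical counts were taken in 5 min bins for 90 min and totalled over the first 30 min. Analysis: one-way ANOVA with Dunnett's comparisons to vehicle.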

In data set [16] the test system is Rattus norvegicus. As to the kind of experiment: Suppression of spontaneous locomotor activity in Sprague-Dawley rat assessed as reduction in total vertical activity at 5 mg/kg, ip administered as single dose measured for 30 mins. Format: functional, organism-based. The method, boiled down: as §2
Data set [17] relates to Rattus norvegicus. Kind of data set: Increase in WAY163909-induced suppression of spontaneous locomotor activity in Sprague-Dawley rat assessed as reduction in total ambulation at 5 mg/kg, ip administered as single dose measured for 30 mins. In kind it is functional, organism-based. The method, boiled down:
(§3)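 Rats (n = 9–10/group) received SB242084 (1 mg/kg ip) or vehicle (8% 2-hydroxypropyl-β-cyclodextrin) 15 min before ip WAY163909 (1 mg/kg) plus compound (5 mg/kg). They were placed in monitors immediately; ambulations and vertical activity were totalled over 30 min. Analysis: ANOVA with Bonferroni comparisons.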

The test system of data set [18] is Rattus norvegicus. As to the kind of experiment: Increase in WAY163909-induced suppression of spontaneous locomotor activity in Sprague-Dawley rat assessed as reduction in total ambulation at 5 mg/kg, ip cotreated with WAY163909 at 15 mins post 5-HT2C antagonist SB242084 treatment measured for 30 mins. Format: functional, organism-based. The method, boiled down: as §3

In data set [19] the test system is Rattus norvegicus. Kind of data set: Drug discrimination in WAY163909-trained Sprague-Dawley rat assessed as increase in WAY163909-appropriate lever responding at 1 mg/kg, ip co-treated with WAY163909 15 mins prior to test relative to control. In kind it is functional.
Data set [20] deals with Rattus norvegicus. As to the kind of experiment: Drug discrimination in WAY163909-trained Sprague-Dawley rat assessed as increase in WAY163909-appropriate lever responding at 0.5 mg/kg, ip co-treated with WAY163909 15 mins prior to test relative to control. Format: functional. A digest of the protocol:
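Water-restricted male Sprague–Dawley rats were trained to discriminate WAY163909 (0.75 mg/kg ip, 15 min pretreatment) from saline under FR20, to a criterion of ≥80% correct for 10 sessions. Test doses were given ip 15 min before test: compound alone (0.125–1.0 mg/kg) or compound 0.5 mg/kg plus WAY163909 0.5 mg/kg. Read-out was % drug-lever responding; only rats completing FR20 within 15 min were counted.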

Active and inactive are the calls of the source.

Chain of Sodium-dependent dopamine transporter (Homo sapiens) (Q01959 whole entry): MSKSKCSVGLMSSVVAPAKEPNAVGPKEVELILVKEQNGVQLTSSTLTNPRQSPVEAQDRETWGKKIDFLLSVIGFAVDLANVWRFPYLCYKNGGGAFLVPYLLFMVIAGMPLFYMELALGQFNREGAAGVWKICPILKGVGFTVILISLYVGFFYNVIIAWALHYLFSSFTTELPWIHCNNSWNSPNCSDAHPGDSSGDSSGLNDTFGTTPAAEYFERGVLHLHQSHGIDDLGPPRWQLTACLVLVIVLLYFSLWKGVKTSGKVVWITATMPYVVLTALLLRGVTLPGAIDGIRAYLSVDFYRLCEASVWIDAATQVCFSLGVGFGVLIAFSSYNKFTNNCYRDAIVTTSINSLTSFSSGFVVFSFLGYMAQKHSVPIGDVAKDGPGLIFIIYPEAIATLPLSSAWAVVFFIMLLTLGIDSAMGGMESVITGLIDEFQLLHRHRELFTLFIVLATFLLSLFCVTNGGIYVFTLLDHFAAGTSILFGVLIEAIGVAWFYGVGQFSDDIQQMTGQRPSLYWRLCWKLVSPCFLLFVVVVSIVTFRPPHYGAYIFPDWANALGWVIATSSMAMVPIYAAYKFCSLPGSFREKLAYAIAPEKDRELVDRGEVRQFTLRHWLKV
Chain of D(1B) dopamine receptor (Homo sapiens) (P21918 whole entry): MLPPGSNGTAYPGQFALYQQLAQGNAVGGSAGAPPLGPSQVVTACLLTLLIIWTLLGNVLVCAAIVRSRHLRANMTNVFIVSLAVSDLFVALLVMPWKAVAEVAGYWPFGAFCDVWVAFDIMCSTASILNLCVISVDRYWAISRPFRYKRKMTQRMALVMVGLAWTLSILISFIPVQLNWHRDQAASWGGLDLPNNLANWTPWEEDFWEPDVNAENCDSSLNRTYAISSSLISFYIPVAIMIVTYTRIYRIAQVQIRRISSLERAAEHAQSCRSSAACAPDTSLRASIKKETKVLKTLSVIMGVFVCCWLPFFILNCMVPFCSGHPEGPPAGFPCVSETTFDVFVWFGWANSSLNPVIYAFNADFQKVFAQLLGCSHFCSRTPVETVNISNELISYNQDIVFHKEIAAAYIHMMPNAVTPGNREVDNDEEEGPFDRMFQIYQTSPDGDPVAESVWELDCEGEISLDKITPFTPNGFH
Chain of 5-hydroxytryptamine receptor 1A (Homo sapiens) (P08908 whole entry): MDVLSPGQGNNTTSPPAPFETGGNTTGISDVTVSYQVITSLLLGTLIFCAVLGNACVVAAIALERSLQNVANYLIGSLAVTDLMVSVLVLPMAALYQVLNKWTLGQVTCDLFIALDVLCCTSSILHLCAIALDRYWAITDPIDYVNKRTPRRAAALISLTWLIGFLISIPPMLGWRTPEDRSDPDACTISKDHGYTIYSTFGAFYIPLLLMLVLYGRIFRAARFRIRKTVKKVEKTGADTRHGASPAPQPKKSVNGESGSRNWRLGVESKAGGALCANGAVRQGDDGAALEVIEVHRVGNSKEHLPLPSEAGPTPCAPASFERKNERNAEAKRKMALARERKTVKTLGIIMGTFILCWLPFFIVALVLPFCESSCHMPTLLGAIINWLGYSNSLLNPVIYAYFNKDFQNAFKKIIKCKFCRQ
Chain of D(1A) dopamine receptor (Homo sapiens) (P21728 whole entry): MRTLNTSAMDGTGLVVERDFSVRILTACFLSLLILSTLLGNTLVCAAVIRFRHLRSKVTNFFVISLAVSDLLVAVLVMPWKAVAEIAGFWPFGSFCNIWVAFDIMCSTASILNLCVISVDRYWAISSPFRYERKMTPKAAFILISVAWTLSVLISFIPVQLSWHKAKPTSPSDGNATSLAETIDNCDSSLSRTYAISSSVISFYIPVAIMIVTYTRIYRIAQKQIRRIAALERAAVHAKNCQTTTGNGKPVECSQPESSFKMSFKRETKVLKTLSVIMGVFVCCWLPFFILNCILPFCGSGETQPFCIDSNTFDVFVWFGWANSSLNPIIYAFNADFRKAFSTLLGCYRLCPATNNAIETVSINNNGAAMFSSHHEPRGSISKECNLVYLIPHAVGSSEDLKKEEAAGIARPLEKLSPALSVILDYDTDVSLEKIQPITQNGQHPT
Chain of 5-hydroxytryptamine receptor 7 (Homo sapiens) (P34969 whole entry): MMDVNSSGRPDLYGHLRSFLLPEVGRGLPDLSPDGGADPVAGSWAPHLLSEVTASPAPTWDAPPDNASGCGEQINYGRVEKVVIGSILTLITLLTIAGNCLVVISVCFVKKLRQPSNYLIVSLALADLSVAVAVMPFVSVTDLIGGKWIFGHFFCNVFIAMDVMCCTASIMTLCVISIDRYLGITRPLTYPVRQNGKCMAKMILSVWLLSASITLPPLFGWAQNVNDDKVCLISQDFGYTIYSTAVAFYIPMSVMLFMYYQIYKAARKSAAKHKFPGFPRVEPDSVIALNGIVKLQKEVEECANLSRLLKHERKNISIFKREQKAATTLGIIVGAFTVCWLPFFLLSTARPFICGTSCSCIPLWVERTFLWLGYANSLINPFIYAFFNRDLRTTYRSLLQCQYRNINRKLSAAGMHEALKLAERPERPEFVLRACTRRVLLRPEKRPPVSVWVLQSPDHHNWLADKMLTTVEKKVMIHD
Chain of 5-hydroxytryptamine receptor 6 (Homo sapiens) (P50406 whole entry): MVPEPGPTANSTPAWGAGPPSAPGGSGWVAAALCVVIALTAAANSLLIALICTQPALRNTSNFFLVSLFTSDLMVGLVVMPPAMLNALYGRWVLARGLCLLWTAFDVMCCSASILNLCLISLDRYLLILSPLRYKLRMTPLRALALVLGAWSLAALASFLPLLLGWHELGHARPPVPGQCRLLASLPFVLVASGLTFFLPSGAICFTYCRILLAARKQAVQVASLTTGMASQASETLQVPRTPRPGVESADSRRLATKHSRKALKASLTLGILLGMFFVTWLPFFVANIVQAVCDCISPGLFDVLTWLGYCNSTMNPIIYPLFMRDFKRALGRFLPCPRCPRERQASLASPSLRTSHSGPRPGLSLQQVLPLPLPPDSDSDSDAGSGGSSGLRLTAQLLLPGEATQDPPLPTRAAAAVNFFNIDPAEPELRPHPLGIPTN
Chain of Sodium-dependent serotonin transporter (Homo sapiens) (P31645 whole entry, looked up): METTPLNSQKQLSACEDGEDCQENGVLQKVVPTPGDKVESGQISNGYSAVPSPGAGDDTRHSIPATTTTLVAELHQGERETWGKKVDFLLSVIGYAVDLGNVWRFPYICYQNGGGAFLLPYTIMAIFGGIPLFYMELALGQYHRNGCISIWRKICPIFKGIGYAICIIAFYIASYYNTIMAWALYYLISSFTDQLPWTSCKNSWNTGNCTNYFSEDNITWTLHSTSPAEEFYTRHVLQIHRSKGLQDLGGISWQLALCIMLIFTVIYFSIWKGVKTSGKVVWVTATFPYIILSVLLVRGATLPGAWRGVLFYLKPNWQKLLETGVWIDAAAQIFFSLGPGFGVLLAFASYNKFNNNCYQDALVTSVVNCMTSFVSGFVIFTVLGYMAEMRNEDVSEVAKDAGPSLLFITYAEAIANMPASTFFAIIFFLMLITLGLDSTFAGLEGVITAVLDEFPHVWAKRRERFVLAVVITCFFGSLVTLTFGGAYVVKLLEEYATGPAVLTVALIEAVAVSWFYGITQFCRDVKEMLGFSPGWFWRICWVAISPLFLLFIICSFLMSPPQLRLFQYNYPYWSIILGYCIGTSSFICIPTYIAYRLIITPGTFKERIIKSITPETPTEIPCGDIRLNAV
Chain of D(2) dopamine receptor (Homo sapiens) (P14416 whole entry): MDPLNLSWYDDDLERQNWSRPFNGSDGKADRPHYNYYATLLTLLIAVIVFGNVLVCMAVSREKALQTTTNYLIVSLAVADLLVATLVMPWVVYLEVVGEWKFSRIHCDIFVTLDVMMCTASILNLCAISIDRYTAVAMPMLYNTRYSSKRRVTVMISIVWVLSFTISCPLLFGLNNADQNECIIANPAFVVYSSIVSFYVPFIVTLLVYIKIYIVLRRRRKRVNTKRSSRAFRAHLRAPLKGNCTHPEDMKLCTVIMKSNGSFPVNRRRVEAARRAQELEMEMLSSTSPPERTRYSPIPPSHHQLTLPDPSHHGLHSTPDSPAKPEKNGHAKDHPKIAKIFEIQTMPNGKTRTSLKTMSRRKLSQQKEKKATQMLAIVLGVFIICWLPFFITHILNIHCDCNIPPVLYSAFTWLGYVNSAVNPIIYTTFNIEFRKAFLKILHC
Chain of Alpha-2A adrenergic receptor (Homo sapiens) (P08913 whole entry): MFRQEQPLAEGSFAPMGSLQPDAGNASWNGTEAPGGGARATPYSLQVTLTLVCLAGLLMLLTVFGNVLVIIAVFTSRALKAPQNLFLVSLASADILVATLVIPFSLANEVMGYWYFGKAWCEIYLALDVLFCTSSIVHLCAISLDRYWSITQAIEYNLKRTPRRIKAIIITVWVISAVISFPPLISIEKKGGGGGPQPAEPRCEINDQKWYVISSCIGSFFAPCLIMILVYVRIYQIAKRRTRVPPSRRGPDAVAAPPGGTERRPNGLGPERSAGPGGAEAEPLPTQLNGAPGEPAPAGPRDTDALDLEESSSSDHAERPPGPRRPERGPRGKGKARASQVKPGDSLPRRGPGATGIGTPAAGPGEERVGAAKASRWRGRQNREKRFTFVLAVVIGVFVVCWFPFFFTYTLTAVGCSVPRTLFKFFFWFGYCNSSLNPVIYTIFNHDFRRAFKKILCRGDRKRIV
Chain of D(3) dopamine receptor (Homo sapiens) (P35462 whole entry): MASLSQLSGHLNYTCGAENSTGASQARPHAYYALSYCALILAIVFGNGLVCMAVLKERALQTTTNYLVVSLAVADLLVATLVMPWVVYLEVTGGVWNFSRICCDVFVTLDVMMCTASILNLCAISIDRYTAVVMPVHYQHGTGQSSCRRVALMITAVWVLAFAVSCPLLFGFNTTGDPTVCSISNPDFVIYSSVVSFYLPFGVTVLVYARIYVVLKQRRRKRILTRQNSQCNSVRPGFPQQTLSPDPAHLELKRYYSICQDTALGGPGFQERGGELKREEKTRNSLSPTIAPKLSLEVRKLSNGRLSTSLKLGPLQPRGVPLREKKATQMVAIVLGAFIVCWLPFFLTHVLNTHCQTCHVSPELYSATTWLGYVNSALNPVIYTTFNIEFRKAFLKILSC

Regarding `CCCCCCCCCCC[C@@H]1CCN[C@H](C(=O)NCC(O)CO)C1` (relative stereo), the inhibition in [1] was found to be 25.7%; in [2], 9.8%; in data set [3], 18.1%; in data set [4] it was 26.8%; in data set [5], 29.3%; in data set [6] it was 28.8%. Moreover, the inhibition came out at 71.4% in data set [7]; 32.5% in data set [8]; 66.3% in data set [9]; 24.8% in data set [10]; 85.1% in data set [11]. Also, the time to peak (Tmax) in data set [12] turned out to be 3.3 h. In data set [13], this compound gave a distribution volume (Vdss) of 35.07 L/kg. Also, in data set [14], the Cmax came out at 68.1 ng/mL. Also, the outcome with Rattus norvegicus [15], in the data set with Rattus norvegicus [16] and with Rattus norvegicus [17] was Active. Further, in the data set with Rattus norvegicus [18], the outcome was inactive. In the data set with Rattus norvegicus [19], the Emax at 1 mg/kg turned out to be 45%. The Activity in the data set on Rattus norvegicus [20] came to 95%.

These data come from ChEMBL document CHEMBL4308830, “Design, Synthesis, and Characterization of 4-Undecylpiperidine-2-carboxamides as Positive Allosteric Modulators of the Serotonin (5-HT) 5-HT2C Receptor” (J Med Chem, 2018).
